Measured values as given in ChEMBL document CHEMBL5614410, “Design, Synthesis, and Evaluation of p53Y220C Acetylation Targeting Chimeras (AceTACs)” (J Med Chem, 2024).
pEC50: −log10 of the molar value. The source made the active and inactive calls. No cut-off for these calls is given here.

Columns and labels:
[1] = biological target: CREB-binding protein/Histone acetyltransferase p300/Cellular tumor antigen p53 (Homo sapiens, UniProt P04637+Q09472+Q92793, Y220C); test: AceTAC activity at FLAG-tagged p53Y220C mutant (unknown origin) expressed in human NCI-H1299 cells expressing p300/CBP assessed as increase in p53 acetylation at lysine 382 residue incubated for 24 hrs by western blot analysis; assay type: cell-based
How it was run: (§1)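 NCI-H1299 (p53Y220C) cells were treated at 0.1–10 μM (0.1, 0.3, 1, 3 or 10 μM) for 24 h. Lysates were Western blotted for p53 and p53K382ac, with vinculin as loading control. p53K382ac was normalised to total p53Y220C and quantified from two or three independent experiments.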

[2] = test system: CREB-binding protein/Histone acetyltransferase p300/Cellular tumor antigen p53 (Homo sapiens), P04637+Q09472+Q92793 [Y220C]; test: AceTAC activity at FLAG-tagged p53Y220C mutant (unknown origin) expressed in human NCI-H1299 cells expressing p300/CBP assessed as fold increase in p53 acetylation at lysine 382 residue at 10 uM incubated for 24 hrs by western blot analysis relative to control; assay type: cell-based
How it was run: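 NCI-H1299 (p53Y220C) cells were exposed to 1, 3 and 10 μM for 24 h, then Western blotted. The K382ac signal was normalized to total p53Y220C and quantified from two independent experiments (±SD), relative to DMSO.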

[3] = test system: CREB-binding protein/Histone acetyltransferase p300/Cellular tumor antigen p53 (Homo sapiens), P04637+Q09472+Q92793 [Y220C]; test: AceTAC activity at FLAG-tagged p53Y220C mutant (unknown origin) expressed in human NCI-H1299 cells expressing p300/CBP assessed as stabilization of protein by measuring increase in aggregation temperature at 100 uM incubated for 1 hr at 32 to 50 degC by CETSA analysis; assay type: cell-based
How it was run: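 For CETSA, NCI-H1299 (p53Y220C) stable cells were treated with DMSO or 100 μM compound for 1 h, then heated at 32 to 50 °C. Soluble p53 was detected by Western blot. Representative of at least two independent experiments.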

[4] = test system: CREB-binding protein/Histone acetyltransferase p300/Cellular tumor antigen p53 (Homo sapiens), P04637+Q09472+Q92793 [Y220C]; test: AceTAC activity at FLAG-tagged p53Y220C mutant (unknown origin) expressed in human NCI-H1299 cells expressing p300/CBP assessed as increase in p53 acetylation at lysine 382 residue at 10 uM incubated for 24 hrs by western blot analysis relative to control; assay type: cell-based; how it was run: as §1
NCI-H1299 [5] = test: Antiproliferative activity against human NCI-H1299 cells expressing p53Y220C mutant assessed as reduction in cell viability incubated for 3 days by WST-8 assay; assay type: functional; conditions: NCI-H1299, 72 h, time 3 day
How it was run: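 NCI-H1299 p53Y220C cells were exposed to compound over a concentration range for 72 h, in some runs after 72 h of control or p300 siRNA, before the viability read-out. Values are mean ± SD of three independent experiments.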

[6] = test system: CREB-binding protein/Histone acetyltransferase p300/Cellular tumor antigen p53 (Homo sapiens), P04637+Q09472+Q92793 [Y220C]; test: AceTAC activity at FLAG-tagged p53Y220C mutant (unknown origin ) expressed in human NCI-H1299 cells expressing p300/CBP assessed as increase in p53 acetylation at lysine 382 residue at 1 uM incubated for 24 hrs by western blot analysis; assay type: cell-based
How it was run: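 NCI-H1299 cells stably expressing p53Y220C, treated 24 h at 1 or 10 μM. Lysates were Western blotted for total p53 and p53 K382ac, with vinculin as loading control. Blots are representative of at least two independent experiments.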

BXPC-3 = test: Antiproliferative activity against human BXPC-3 cells harboring p53Y220C mutant assessed as inhibition of cell growth incubated for 72 hrs by WST-8 assay; assay type: functional
How it was run: (§2)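 BxPC3 or NUGC-3 cells were treated with DMSO or compound over a concentration range for 72 h before the viability read-out. Values are mean ± SD of technical triplicates from three biological experiments.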

[7] = test system: Cellular tumor antigen p53 (Homo sapiens), P04637 [Y220C]; test: Induction of p53Y220C mutant acetylation in human BXPC-3 cells expressing p300/CBP assessed as increase in p53 acetylation at lysine 382 residue at 1 to 10 uM incubated for 24 hrs by western blot analysis; assay type: cell-based; conditions: dose 1-10 µM
How it was run: (§3)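 BxPC3 or NUGC-3 cells, which endogenously carry p53Y220C, were dosed at 1, 3 or 10 μM (or DMSO) for 24 h. Lysates were immunoblotted for p53 and p53 K382ac, with vinculin loading control. Blots are representative of two independent experiments.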

[8] = test system: Cellular tumor antigen p53 (Homo sapiens), P04637 [Y220C]; test: Induction of p53Y220C mutant acetylation in human NUGC-3 cells expressing p300/CBP assessed as increase in p53 acetylation at lysine 382 residue at 1 to 10 uM incubated for 24 hrs by western blot analysis; assay type: cell-based; conditions: dose 1-10 µM; how it was run: as §3
NUGC-3 = test: Antiproliferative activity against human NUGC-3 cells harboring p53Y220C mutant assessed as inhibition of cell growth incubated for 72 hrs by WST-8 assay; assay type: functional; how it was run: as §2
NCI-H1299 [9] = test: Antiproliferative activity against p53-null human NCI-H1299 cells assessed as reduction in cell viability at 0.47 to 15 uM incubated for 3 days by WST-8 assay; assay type: functional, cell-based; conditions: dose 0.47-15 µM, time 3.0 day
How it was run: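 p53-null NCI-H1299 cells were exposed to compound across the concentration series for 72 h before the viability read-out. Data are mean ± SD from three independent experiments.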

[10] = test system: Cellular tumor antigen p53 (Homo sapiens), P04637 [Y220C]; test: Stabilization of p53Y220C mutant (unknown origin) expressed in human NCI-H1299 cells assessed as increase in melting temperature incubated for 1 hr by CETSA analysis; assay type: cell-based
How it was run: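 CETSA: NCI-H1299 (p53Y220C) stable cells were treated with DMSO or 100 μM for 1 h, then heated from 32 to 50 °C. Soluble p53 was detected by Western blot. Results are representative of at least two independent experiments.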

[11] = test system: Cellular tumor antigen p53 (Homo sapiens), P04637 [Y220C]; test: Induction of FLAG-tagged p53Y220C mutant acetylation (unknown origin) expressed in human NCI-H1299 cells assessed as increase in p53 acetylation at lysine 382 residue at 10 uM incubated for 24 hrs by western blot analysis relative to control; assay type: cell-based; how it was run: as §1
[12] = test system: Cellular tumor antigen p53 (Homo sapiens), P04637 [Y220C]; test: Stabilization of p53Y220C mutant (unknown origin) assessed as increase in melting temperature at 250 uM by […]
[13] = test system: Cellular tumor antigen p53 (Homo sapiens), P04637 [Y220C]; test: Stabilization of FLAG-tagged p53Y220C mutant (unknown origin) expressed in human NCI-H1299 cells assessed as downregulation of E2F1 mRNA expression at 3 uM incubated for 24 hrs by RT-qPCR analysis; assay type: cell-based
How it was run: (§4)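 NCI-H1299 p53Y220C cells were treated with 3 μM or DMSO for 24 h, followed by RT-qPCR of p53 target genes. Each transcript was normalized to GAPDH, then expressed relative to the DMSO control. Values are mean ± SD from three independent experiments.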

[14] = test system: Cellular tumor antigen p53 (Homo sapiens), P04637 [Y220C]; test: Stabilization of FLAG-tagged p53Y220C mutant (unknown origin) expressed in human NCI-H1299 cells assessed as upregulation of GADD45A mRNA expression at 3 uM incubated for 24 hrs by RT-qPCR analysis; assay type: cell-based; how it was run: as §4
PNT2 = test: Cytotoxicity against human PNT2 cells assessed as inhibition of cell growth incubated for 72 hrs by WST-8 assay; assay type: toxicity, cell-based; conditions: pnt2, 72 h
How it was run: (§5)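 U2OS (WT p53) or normal prostate PNT2 cells were treated for 72 h at the indicated concentrations. Viability is mean ± SD of technical triplicates from two biological experiments.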

U2OS = test: Cytotoxicity against human U2OS cells harboring wild type p53 assessed as inhibition of cell growth incubated for 72 hrs by WST-8 assay; assay type: toxicity, cell-based; how it was run: as §5
NCI-H1299 [15] = test: Antiproliferative activity against human NCI-H1299 cells expressing p53Y220C mutant and transfected with p300 siRNA assessed as reduction in cell viability at 0.47 to 15 uM incubated for 3 days by WST-8 assay; assay type: functional, cell-based; conditions: dose 0.47-15 µM, time 3.0 day
How it was run: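 NCI-H1299 p53Y220C cells were first transfected with p300 siRNA for 72 h, then exposed to compound across the concentration series for 72 h. Viability is mean ± SD from three independent experiments.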

[16] = test system: CREB-binding protein/Histone acetyltransferase p300/Cellular tumor antigen p53 (Homo sapiens), P04637+Q09472+Q92793 [Y220C]; test: Induction of interaction between FLAG-tagged p53Y220C mutant (unknown origin) and p300/CBP expressed in human NCI-H1299 cells assessed as ternary complex formation at 10 uM incubated for 24 hrs by co-immunoprecipitation analysis; assay type: cell-based
How it was run: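 NCI-H1299 p53-null and p53Y220C cells were treated with DMSO or compound at 10 μM for 24 h. p53-FLAG pull-down was followed by Western blotting for associated p300. Representative of two independent experiments.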

[17] = test system: Cellular tumor antigen p53 (Homo sapiens), P04637 [Y220C]; test: Stabilization of FLAG-tagged p53Y220C mutant (unknown origin) expressed in human NCI-H1299 cells assessed as upregulation of p21 mRNA expression at 3 uM incubated for 24 hrs by RT-qPCR analysis; assay type: cell-based; how it was run: as §4
[18] = Cytotoxicity against human U2OS cells harboring wild type p53 assessed as inhibition of cell growth at 10 uM incubated for 72 hrs by WST-8 assay; assay type: toxicity, cell-based; how it was run: as §5
[19] = Cytotoxicity against human PNT2 cells assessed as inhibition of cell growth at 10 uM incubated for 72 hrs by WST-8 assay; assay type: toxicity, cell-based; how it was run: as §5

Question: With `CCn1c2ccc(CNCCOCCOCCOCCn3cc(COc4ccc(CCc5nc6cc(-c7c(C)noc7C)ccc6n5CCN5CCOCC5)cc4F)nn3)cc2c2ccc(-c3cc(C)cs3)cc21` as the compound, how does the pEC50 [1] read?
Answer: 5.73

Question: And the fold change (FC) [2]?
Answer: 4

Question: What about the ΔTm [3] of the same compound?
Answer: 4 °C

Question: With `CCn1c2ccc(CNCC(=O)NCCOc3ccc(CCc4nc5cc(-c6c(C)noc6C)ccc5n4CCN4CCOCC4)cc3F)cc2c2ccc(-c3cc(C)cs3)cc21` as the compound, how does the Activity [4] read?
Answer: 60%

Question: And the GI50 (NCI-H1299 [5])?
Answer: 18 µM

Question: With `CCn1c2ccc(CNCCCC(=O)NCCOc3ccc(CCc4nc5cc(-c6c(C)noc6C)ccc5n4CCN4CCOCC4)cc3F)cc2c2ccc(-c3cc(C)cs3)cc21` as the compound, how does the Activity [4] read?
Answer: 195%

Question: And the GI50 (NCI-H1299 [5])?
Answer: 4 µM

Question: What about the Activity [6] of the same compound?
Answer: Active

Question: With `COc1ccc(CCc2nc3cc(-c4c(C)noc4C)ccc3n2CCN2CCOCC2)cc1F` as the compound, how does the Activity (BXPC-3) read?
Answer: inactive

Question: What about the Activity [7] of the same compound?
Answer: inactive

Question: What about the Activity [8] of the same compound?
Answer: inactive

Question: And the Activity (NUGC-3)?
Answer: inactive

Question: And the Activity (NCI-H1299 [9])?
Answer: inactive

Question: With `C=C(C)C(=O)n1cc(C)c2c(-c3ccc4c(c3)CCN(C)C4)cncc21` as the compound, how does the ΔTm [10] read?
Answer: 8.3 °C

Question: For `CCn1c2ccc(CNCCCCCCC(=O)NCCOc3ccc(CCc4nc5cc(-c6c(C)noc6C)ccc5n4CCN4CCOCC4)cc3F)cc2c2ccc(-c3cc(C)cs3)cc21`, which Activity [4] is on record?
Answer: 219%

Question: And the GI50 (NCI-H1299 [5])?
Answer: 4 µM

Question: And the Activity [6]?
Answer: Active

Question: Which results are given for `CCn1c2ccc(CNCCOCCOCCC(=O)NCCOc3ccc(CCc4nc5cc(-c6c(C)noc6C)ccc5n4CCN4CCOCC4)cc3F)cc2c2ccc(-c3cc(C)cs3)cc21`?
Answer: Activity [4]: 205%; GI50 (NCI-H1299 [5]): 4 µM; Activity [6]: Active

Question: For `CCn1c2ccc(CNCCOCCOCCOCCOCCOCCC(=O)NCCOc3ccc(CCc4nc5cc(-c6c(C)noc6C)ccc5n4CCN4CCOCC4)cc3F)cc2c2ccc(-c3cc(C)cs3)cc21`, which Activity [4] is on record?
Answer: 184%

Question: And the GI50 (NCI-H1299 [5])?
Answer: 5 µM

Question: And the Activity [6]?
Answer: Active

Question: Which Activity [11] does the source give for `CCn1c2ccc(CNC)cc2c2ccc(-c3cc(C)cs3)cc21` here?
Answer: 26%

Question: And the ΔTm [12]?
Answer: 3.7 °C

Question: What about the Activity [13] of the same compound?
Answer: inactive

Question: What about the Activity [14] of the same compound?
Answer: Active

Question: What about the GI50 (BXPC-3) of the same compound?
Answer: 14 µM

Question: And the Activity [7]?
Answer: inactive

Question: And the GI50 (PNT2)?
Answer: > 10 µM

Question: And the GI50 (NCI-H1299 [5])?
Answer: 16 µM

Question: What about the GI50 (U2OS) of the same compound?
Answer: > 10 µM

Question: What about the Activity (NCI-H1299 [15]) of the same compound?
Answer: Active

Question: What about the Activity [16] of the same compound?
Answer: inactive

Question: And the Activity [17]?
Answer: Active

Question: What about the Activity [8] of the same compound?
Answer: inactive

Question: What about the GI50 (NUGC-3) of the same compound?
Answer: 10.1 µM

Question: And the inhibition at 72 h, 10 µM [18]?
Answer: 30%

Question: And the Activity (NCI-H1299 [9])?
Answer: inactive

Question: What about the inhibition at 72 h, 10 µM [19] of the same compound?
Answer: ~30%
